Test [1] deals with Cruzipain (Trypanosoma cruzi, UniProt P25779). In words: Inhibition of Trypanosoma cruzi cruzain using Z-Phe-Arg-AMC as substrate by spectrofluorimetry. The procedure, abridged:
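Substrate Z-Phe-Arg-AMC; activity tracked 5 min with stirring in phosphate buffer pH 6.3 with DTT at 37 °C, in cuvettes (ex 380/em 460 nm). Controls: no inhibitor, and E-64. Run in triplicate. IC50 from rates at five inhibitor concentrations by nonlinear regression.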

In test [2] the target is Cathepsin B (Homo sapiens, UniProt P07858). In words: Inhibition of cathepsin B (unknown origin) using fluorometric Z-Phe-Arg-AMC as substrate by spectrofluorimetry. An outline of the steps: (§1)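 Enzyme activated 5 min with DTT in acetate buffer pH 5.5 at 37 °C, then incubated 5 min with sample. Z-Phe-Arg-AMC at 185 μM (catB) or 10 μM (catL), with stirring; fluorescence ex 355/em 460 nm. Controls: no inhibitor, and E-64. Run in triplicate. IC50 from rates at ≥7 inhibitor concentrations by nonlinear regression.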

For test [3], the target named is Procathepsin L (Homo sapiens, UniProt P07711). Description: Inhibition of cathepsin L (unknown origin) using fluorometric Z-Phe-Arg-AMC as substrate by spectrofluorimetry. An outline of the steps:
as §1

For test [4], the system named is Plasmodium falciparum. In words: Antimalarial activity against Plasmodium falciparum 3D7 after 72 hrs by SYBR Green-based parasite proliferation assay. In kind it is functional, organism-based. Particulars: 3D7, 72 h. The procedure, abridged:
(§2)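 Parasites grown in human O+ erythrocytes in RPMI 1640 with hypoxanthine, HEPES, Albumax and 5% human serum, under 3% CO2/1% O2/96% N2 at 37 °C. Cultures were exposed to serial dilutions of compound for 72 h. Parasite DNA growth was read by SYBR Green fluorescence. EC50 was derived from quadruplicate runs, with bromophycolide A as positive control.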

In test [5] the test system is Plasmodium falciparum. Description: Antimalarial activity against Plasmodium falciparum Dd2 after 72 hrs by SYBR Green-based parasite proliferation assay. In kind it is functional. Particulars: Dd2, 72 h. An outline of the steps: as §2
For test [6], the system named is Plasmodium falciparum. Description: Antimalarial activity against Plasmodium falciparum W2 after 72 hrs by SYBR Green-based parasite proliferation assay. In kind it is functional, organism-based. Particulars: W2, 72 h. An outline of the steps: as §2

In general, IC50 refers to the concentration at which inhibition is half-maximal. A lower IC50 goes with greater potency in that assay. What is called EC50 is the concentration that produces a half-maximal response. A high value points to a need for much substance.

Procathepsin L, sequence (P07711 whole entry): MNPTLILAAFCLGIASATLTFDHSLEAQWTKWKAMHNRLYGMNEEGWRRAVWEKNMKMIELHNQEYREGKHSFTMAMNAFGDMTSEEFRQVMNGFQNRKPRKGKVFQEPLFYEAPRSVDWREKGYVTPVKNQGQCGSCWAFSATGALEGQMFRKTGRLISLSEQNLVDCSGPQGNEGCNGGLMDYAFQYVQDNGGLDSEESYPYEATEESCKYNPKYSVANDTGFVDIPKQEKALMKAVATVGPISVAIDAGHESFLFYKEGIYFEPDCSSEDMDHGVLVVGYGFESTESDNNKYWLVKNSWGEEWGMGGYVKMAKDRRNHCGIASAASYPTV
Cruzipain, sequence (P25779 whole entry): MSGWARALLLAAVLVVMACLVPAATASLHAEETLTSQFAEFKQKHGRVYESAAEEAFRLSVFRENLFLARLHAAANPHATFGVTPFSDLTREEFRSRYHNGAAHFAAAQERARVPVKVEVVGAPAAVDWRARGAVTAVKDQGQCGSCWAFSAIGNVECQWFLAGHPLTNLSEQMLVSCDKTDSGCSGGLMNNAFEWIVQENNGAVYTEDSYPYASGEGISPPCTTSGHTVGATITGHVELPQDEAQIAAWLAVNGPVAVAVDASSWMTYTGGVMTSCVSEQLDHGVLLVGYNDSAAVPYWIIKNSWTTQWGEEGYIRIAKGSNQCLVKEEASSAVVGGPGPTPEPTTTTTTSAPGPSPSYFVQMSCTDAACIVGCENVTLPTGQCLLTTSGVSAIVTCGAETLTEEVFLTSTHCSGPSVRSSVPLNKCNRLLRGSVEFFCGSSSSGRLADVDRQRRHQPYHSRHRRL

As for `CC1(C)CCc2c(cc(O)c(C(=O)CCc3ccc4c(c3)CC3C(C)(C)CCCC3(C)O4)c2O)O1` (centres undefined), the figures for the half-maximal inhibitory concentration (IC50) in test [1], in test [2] and in test [3] were 8.7 µM, 8.5 µM and greater than 100 µM, respectively. Besides, the EC50 was 17.7 µM in test [4], 12.4 µM in test [5] and 8.5 µM in test [6].
As for `CC(C)=CCc1cc(CCC(=O)c2c(O)cc3c(c2O)CCC(C)(C)O3)ccc1O`, the values for the IC50 in test [1], in test [2] and in test [3] were 12 µM, greater than 100 µM and 3.3 µM, respectively.
As to `CC(C)C[C@H](NC(=O)[C@H]1O[C@@H]1C(=O)O)C(=O)NCCCCN=C(N)N` [E-64], the IC50 in test [2] stood at 0.04 µM; in test [3], 0.03 µM.
In the case of `CC1(C)CCc2cc(CCC(=O)c3c(O)cc4c(c3O)CCC(C)(C)O4)ccc2O1`, the IC50 is 21.6 µM in test [1] and greater than 100 µM in test [3]. The EC50 is 14.4 µM in test [4], 11.7 µM in test [5] and 6.7 µM in test [6].
For the molecule `CC(C)=CCC/C(C)=C\Cc1c(O)cc(O)c(C(=O)CCc2ccc(O)cc2)c1O`, the values for the IC50 in test [1], in test [2] and in test [3] were 7.1 µM, greater than 100 µM and 1 µM, respectively.

For the origin of these results see ChEMBL document CHEMBL3352268, “Structures and bioactivities of dihydrochalcones from Metrodorea stipularis” (J Nat Prod, 2014).
